What all share (type): cell-based
The nature of assay [1]: Inhibition of gamma-secretase-mediated cleavage of human APP Swedish and London mutation expressed in HEK293 cell membrane.
Assay [2] can be described thus: Inhibition of gamma-secretase-mediated cleavage of human APP Swedish and London mutation expressed in HEK293 cells assessed as reduction in amyloid beta42 production after 4 hrs by ECL technology.
Assay [3] is described as follows: Inhibition of gamma-secretase-mediated cleavage of human APP Swedish and London mutation expressed in HEK293 cells assessed as reduction in amyloid beta40 production after 4 hrs by ECL technology. In a few lines: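 HEK293 cells expressing human APP with Swedish and London mutations were given fresh medium and incubated with inhibitor for 4 h. Ab40 was measured in 10 microliters of conditioned medium by ECL. Values are means of n = 2.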

For 38 compounds, IC50 results are on record in ChEMBL document CHEMBL1158621, “Tricyclic sulfones as orally active gamma-secretase inhibitors: synthesis and structure-activity relationship studies” (Bioorg Med Chem Lett, 2010).

Broadly, the IC50 is the midpoint of a concentration-inhibition curve.

Turning to `O=S(=O)(NC[C@@H]1CCC[C@@]2(S(=O)(=O)c3ccc(Cl)cc3)c3c(F)ccc(F)c3OC[C@@H]12)c1ccccc1`, the IC50 amounted to 61 nM in assay [1], 46 nM in assay [2] and 128 nM in assay [3].

Turning to `CCCS(=O)(=O)NC[C@@H]1CCC[C@@]2(S(=O)(=O)c3ccc(Cl)cc3)c3c(F)ccc(F)c3OC[C@@H]12`, the figures for the IC50 in assay [1], in assay [2] and in assay [3] were 5.5 nM, 6 nM and 12 nM, respectively.

For the compound `CCN(CC)S(=O)(=O)NC[C@@H]1CCC[C@@]2(S(=O)(=O)c3ccc(Cl)cc3)c3c(F)ccc(F)c3OC[C@@H]12`, the figures for the IC50 in assay [1], in assay [2] and in assay [3] were 9 nM, 3 nM and 6 nM, respectively.

For `O=S(=O)(NC[C@@H]1CCC[C@@]2(S(=O)(=O)c3ccc(Cl)cc3)c3c(F)ccc(F)c3OC[C@@H]12)N1CCOCC1`, the values for the concentration for half-maximal inhibition (IC50) in assay [1], in assay [2] and in assay [3] were 3.4 nM, 3 nM and 6 nM, respectively.

For `CS(=O)(=O)N(C[C@@H]1CCC[C@@]2(S(=O)(=O)c3ccc(C(F)(F)F)cc3)c3c(F)ccc(F)c3OC[C@@H]12)C1CC1`, the IC50 in assay [1] turned out to be 5.8 nM; in assay [2], 6 nM; in assay [3] it was 9 nM.

For `CCN(C[C@@H]1CCC[C@@]2(S(=O)(=O)c3ccc(C(F)(F)F)cc3)c3c(F)ccc(F)c3OC[C@@H]12)S(=O)(=O)C(F)(F)F`, the IC50 in assay [1] came to 97 nM; in assay [2] it was 21 nM; in assay [3], 42 nM.

`O=S(=O)(NC[C@@H]1CCC[C@@]2(S(=O)(=O)c3ccc(Cl)cc3)c3c(F)ccc(F)c3OC[C@@H]12)c1c(F)cccc1F`: the IC50 turned out to be 13 nM in assay [1], 17 nM in assay [2] and 32 nM in assay [3].

As for `O=S(=O)(N(C[C@@H]1CCC[C@@]2(S(=O)(=O)c3ccc(Cl)cc3)c3c(F)ccc(F)c3OC[C@@H]12)C1CC1)C(F)(F)F`, the IC50 in assay [1] came to 15 nM; in assay [2], 9 nM; in assay [3], 21 nM.

As for `O=S(=O)(CC(F)(F)F)NC[C@@H]1CCC[C@@]2(S(=O)(=O)c3ccc(Cl)cc3)c3c(F)ccc(F)c3OC[C@@H]12`, the figures for the IC50 in assay [1], in assay [2] and in assay [3] were 7.8 nM, 4 nM and 16 nM, respectively.

As for `CCOC(=O)CCS(=O)(=O)NC[C@@H]1CCC[C@@]2(S(=O)(=O)c3ccc(Cl)cc3)c3c(F)ccc(F)c3OC[C@@H]12`, the IC50 in assay [1] was 2 nM; in assay [2] it was 3 nM; in assay [3], 4 nM.

For the compound `CC(C)S(=O)(=O)NC[C@@H]1CCC[C@@]2(S(=O)(=O)c3ccc(Cl)cc3)c3c(F)ccc(F)c3OC[C@@H]12`, the IC50 was determined as 5.2 nM in assay [1], 5 nM in assay [2] and 12 nM in assay [3].

Regarding `CS(=O)(=O)N(C[C@@H]1CCC[C@@]2(S(=O)(=O)c3ccc(Cl)cc3)c3c(F)ccc(F)c3OC[C@@H]12)C1CC1`, the IC50 is 3.3 nM in assay [1], 4 nM in assay [2] and 6 nM in assay [3].

With `CN(C)S(=O)(=O)NC[C@@H]1CCC[C@@]2(S(=O)(=O)c3ccc(Cl)cc3)c3c(F)ccc(F)c3OC[C@@H]12`, the IC50 is 2.7 nM in assay [1], 1 nM in assay [2] and 2 nM in assay [3].

For `CCS(=O)(=O)N(C[C@@H]1CCC[C@@]2(S(=O)(=O)c3ccc(C(F)(F)F)cc3)c3c(F)ccc(F)c3OC[C@@H]12)C1CC1`, the IC50 in assay [1] was 28 nM; in assay [2], 14.2 nM; in assay [3] it was 29.5 nM.

As for `O=S(=O)(NC[C@@H]1CCC[C@@]2(S(=O)(=O)c3ccc(Cl)cc3)c3c(F)ccc(F)c3OC[C@@H]12)N1CCCC1`, the concentration for half-maximal inhibition (IC50) in assay [1] turned out to be 3.3 nM; in assay [2], 3 nM; in assay [3], 5 nM.

Regarding `CCS(=O)(=O)NC[C@@H]1CCC[C@@]2(S(=O)(=O)c3ccc(Cl)cc3)c3c(F)ccc(F)c3OC[C@@H]12`, the IC50 in assay [1] came out at 1.6 nM; in assay [2], 2 nM; in assay [3], 4 nM.

Regarding `O=S1(=O)CCCN1C[C@@H]1CCC[C@@]2(S(=O)(=O)c3ccc(C(F)(F)F)cc3)c3c(F)ccc(F)c3OC[C@@H]12`, the results for the IC50 in assay [1], in assay [2] and in assay [3] were 90 nM, 25 nM and 72 nM, respectively.

As for `O=S(=O)(NC[C@@H]1CCC[C@@]2(S(=O)(=O)c3ccc(Cl)cc3)c3c(F)ccc(F)c3OC[C@@H]12)c1cccs1`, the figures for the IC50 in assay [1], in assay [2] and in assay [3] were 16.7 nM, 18 nM and 45 nM, respectively.

As to `CN1CCN(C[C@@H]2CCC[C@@]3(S(=O)(=O)c4ccc(C(F)(F)F)cc4)c4c(F)ccc(F)c4OC[C@@H]23)S1(=O)=O`, the IC50 was determined as 68 nM in assay [1], 13 nM in assay [2] and 23 nM in assay [3].

With `CCN(C[C@@H]1CCC[C@@]2(S(=O)(=O)c3ccc(C(F)(F)F)cc3)c3c(F)ccc(F)c3OC[C@@H]12)S(=O)(=O)C1CC1`, the IC50 in assay [1] is 83 nM; in assay [2], 21 nM; in assay [3], 46.7 nM.

With `CCN(C[C@@H]1CCC[C@@]2(S(=O)(=O)c3ccc(Cl)cc3)c3c(F)ccc(F)c3OC[C@@H]12)S(C)(=O)=O`, the IC50 in assay [1] came out at 5.5 nM; in assay [2] it was 5 nM; in assay [3] it was 12 nM.

Compound `O=S1(=O)NCCN1C[C@@H]1CCC[C@@]2(S(=O)(=O)c3ccc(C(F)(F)F)cc3)c3c(F)ccc(F)c3OC[C@@H]12` came in with an IC50 in assay [1] of 37.7 nM.

For `O=S(=O)(NC[C@@H]1CCC[C@@]2(S(=O)(=O)c3ccc(Cl)cc3)c3c(F)ccc(F)c3OC[C@@H]12)C1CC1`, the IC50 in assay [1] was determined as 3.1 nM; in assay [2], 4 nM; in assay [3], 4 nM.

As to `CCN(C[C@@H]1CCC[C@@]2(S(=O)(=O)c3ccc(Cl)cc3)c3c(F)ccc(F)c3OC[C@@H]12)S(=O)(=O)C1CC1`, the figures for the IC50 in assay [1], in assay [2] and in assay [3] were 20.5 nM, 9 nM and 25 nM, respectively.

For the compound `CS(=O)(=O)NC[C@@H]1CCC[C@@]2(S(=O)(=O)c3ccc(Cl)cc3)c3c(F)ccc(F)c3OC[C@@H]12`, the figures for the IC50 in assay [1], in assay [2] and in assay [3] were 2.5 nM, 2 nM and 2 nM, respectively.

Regarding `O=S(=O)(NC[C@@H]1CCC[C@@]2(S(=O)(=O)c3ccc(Cl)cc3)c3c(F)ccc(F)c3OC[C@@H]12)N1CCCCC1`, the IC50 in assay [1] worked out at 6 nM; in assay [2], 11 nM; in assay [3], 19 nM.

Consider `CCCCS(=O)(=O)NC[C@@H]1CCC[C@@]2(S(=O)(=O)c3ccc(Cl)cc3)c3c(F)ccc(F)c3OC[C@@H]12`, for which the IC50 is 13 nM in assay [1], 13 nM in assay [2] and 29 nM in assay [3].

For the compound `O=S(=O)(NC[C@@H]1CCC[C@@]2(S(=O)(=O)c3ccc(Cl)cc3)c3c(F)ccc(F)c3OC[C@@H]12)C1CCCCC1`, the values for the IC50 in assay [1], in assay [2] and in assay [3] were 55 nM, 20 nM and 60 nM, respectively.

Take `NS(=O)(=O)NC[C@@H]1CCC[C@@]2(S(=O)(=O)c3ccc(Cl)cc3)c3c(F)ccc(F)c3OC[C@@H]12`: the IC50 in assay [1] stood at 2 nM; in assay [2], 1 nM; in assay [3], 1 nM.

Regarding `CCN(C[C@@H]1CCC[C@@]2(S(=O)(=O)c3ccc(C(F)(F)F)cc3)c3c(F)ccc(F)c3OC[C@@H]12)S(C)(=O)=O`, the IC50 is 34 nM in assay [1], 7.4 nM in assay [2] and 18.5 nM in assay [3].

Take `CN(C)S(=O)(=O)NC[C@@H]1CCC[C@@]2(S(=O)(=O)c3ccc(C(F)(F)F)cc3)c3c(F)ccc(F)c3OC[C@@H]12`: the IC50 is 6.8 nM in assay [1], 5.4 nM in assay [2] and 12.7 nM in assay [3].

`CCN(C[C@@H]1CCC[C@@]2(S(=O)(=O)c3ccc(Cl)cc3)c3c(F)ccc(F)c3OC[C@@H]12)S(=O)(=O)CC`: the IC50 in assay [1] turned out to be 16 nM; in assay [2], 7 nM; in assay [3] it was 15 nM.

Take `O=S(=O)(NC[C@@H]1CCC[C@@]2(S(=O)(=O)c3ccc(C(F)(F)F)cc3)c3c(F)ccc(F)c3OC[C@@H]12)C1CC1`: the results for the IC50 in assay [1], in assay [2] and in assay [3] were 19.7 nM, 6.3 nM and 17.5 nM, respectively.

Regarding `O=S(=O)(CC(F)(F)F)NC[C@@H]1CCC[C@@]2(S(=O)(=O)c3ccc(C(F)(F)F)cc3)c3c(F)ccc(F)c3OC[C@@H]12`, the 50% inhibitory concentration (IC50) in assay [1] was found to be 25 nM; in assay [2] it was 8 nM; in assay [3], 22.7 nM.

Consider `NS(=O)(=O)NC[C@@H]1CCC[C@@]2(S(=O)(=O)c3ccc(C(F)(F)F)cc3)c3c(F)ccc(F)c3OC[C@@H]12`, for which the figures for the IC50 in assay [1], in assay [2] and in assay [3] were 18.7 nM, 4 nM and 6 nM, respectively.

Take `O=S(=O)(N(C[C@@H]1CCC[C@@]2(S(=O)(=O)c3ccc(C(F)(F)F)cc3)c3c(F)ccc(F)c3OC[C@@H]12)C1CC1)C(F)(F)F`: the IC50 in assay [1] was determined as 35.3 nM; in assay [2], 14.2 nM; in assay [3] it was 15.3 nM.

On to `CCS(=O)(=O)NC[C@@H]1CCC[C@@]2(S(=O)(=O)c3ccc(C(F)(F)F)cc3)c3c(F)ccc(F)c3OC[C@@H]12`, for which the results for the IC50 in assay [1], in assay [2] and in assay [3] were 20 nM, 1.6 nM and 5.5 nM, respectively.

As to `O=S1(=O)CCCCN1C[C@@H]1CCC[C@@]2(S(=O)(=O)c3ccc(C(F)(F)F)cc3)c3c(F)ccc(F)c3OC[C@@H]12`, the IC50 in assay [1] was 122 nM.
